Laboratory results as given in ChEMBL document CHEMBL4033788, “Novel Ligustrazine-Based Analogs of Piperlongumine Potently Suppress Proliferation and Metastasis of Colorectal Cancer Cells in Vitro and in Vivo” (J Med Chem, 2018).
Converted amounts (≈) assume the structure as drawn.

Columns and labels:
[1] = Drug level in DMSO treated with (E)-3-Chloro-1-(3-(3,5,6-trimethylpyrazin-2-yl)acryloyl)-5,6-dihydropyridin-2(1H)-one at 5 mg up to 8 hrs in presence of methyl thioglycolate by 1H NMR analysis
A549 [2] = assay: Antiproliferative activity against human A549 cells after 72 hrs by MTT assay; type: functional, cell-based; details: A549, 72 h
[3] = Aqueous solubility of compound by HPLC analysis; type: physicochemical; details: water
Summary of the method: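 Compound shaken in pure water or 50 mM phosphate buffer pH 7.4 at 20 °C, then centrifuged. Supernatant assayed by C18 HPLC (acetonitrile–water 60/40, 1.0 mL/min, 254 nm). Triplicate.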

HCT-116 [4] = assay: Antiproliferative activity against human HCT116 cells after 72 hrs by MTT assay; type: functional, cell-based; details: HCT-116, 72 h
Summary of the method: (§1)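 Cells grown in RPMI 1640 with 10% FBS in 96-well plates overnight, then exposed to test agents in triplicate for 72 h. MTT (5 mg/mL stock) added for the last 4 h, formazan dissolved in DMSO, absorbance read at 570 nm. Inhibition = (1 − OD treated/OD control) × 100%.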

U-87 MG [5] = assay: Antiproliferative activity against human U87MG cells after 72 hrs by MTT assay; type: functional, cell-based, U-87MG ATCC; summary of the method: as §1
[6] = Solubility of compound in phosphate buffer at pH 7.4 after 8 hrs by HPLC analysis; type: physicochemical
Summary of the method: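 Compound was shaken in 50 mM phosphate buffer (pH 7.4) at 20 °C, centrifuged, and the supernatant analysed by HPLC. Conditions were a C18 column, acetonitrile–water 60/40 (v/v) at 1.0 mL/min, with detection at 254 nm. Run in triplicate.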

K562 [7] = assay: Antiproliferative activity against human K562 cells after 72 hrs by MTT assay; type: functional, cell-based; details: K562, 72 h; summary of the method: as §1
A549 [8] = assay: Antiproliferative activity against human A549 cells after 72 hrs in presence of piperlongumine by MTT assay; type: functional, cell-based; details: A549, 72 h; summary of the method: as §1
K562 [9] = assay: Antiproliferative activity against human K562 cells after 72 hrs in presence of piperlongumine by MTT assay; type: functional, cell-based; details: K562, 72 h; summary of the method: as §1
HCT-116 [10] = assay: Antiproliferative activity against human HCT116 cells after 72 hrs in presence of piperlongumine by MTT assay; type: functional, cell-based; details: HCT-116, 72 h; summary of the method: as §1
U-87 MG [11] = assay: Antiproliferative activity against human U87MG cells after 72 hrs in presence of piperlongumine by MTT assay; type: functional, cell-based, U-87MG ATCC; summary of the method: as §1

| IC50 (A549 [2]) [µM] | solubility [3] [µg/mL] | IC50 (HCT-116 [4]) [µM] | IC50 (U-87 MG [5]) [µM] | solubility at 8 h [6] [µg/mL] | IC50 (K562 [7]) [µM] | IC50 (A549 [8]) [µM] | IC50 (K562 [9]) [µM] | IC50 (HCT-116 [10]) [µM] | IC50 (U-87 MG [11]) [µM] | SMILES | Drug metabolism [1] |
| --- | --- | --- | --- | --- | --- | --- | --- | --- | --- | --- | --- |
| – | – | – | – | – | – | – | – | – | – | COC(=O)CSC1CCN(C(=O)/C=C/c2nc(C)c(C)nc2C)C(=O)C1Cl (configuration not stated) | Metabolite detected |
| 3.19 | 14.5 (≈ 36.5 µM) | 0.76 | 7.26 | 49.9 (≈ 125 µM) | 0.64 | – | – | – | – | Cc1nc(C)c(/C=C/C(=O)N2CCC=C(I)C2=O)nc1C | – |
| – | – | – | – | – | – | 15.2 | 5.09 | 8.17 | 16.1 | Cc1nc(C)c(C)nc1C [LIGUSTRAZINE] | – |
| 2.48 | 20.2 (≈ 57.6 µM) | 0.46 | 4.28 | 67.3 (≈ 192 µM) | 0.48 | – | – | – | – | Cc1nc(C)c(/C=C/C(=O)N2CCC=C(Br)C2=O)nc1C | – |
| 4.86 | 42.6 (≈ 157 µM) | 1.67 | 8.73 | 328 (≈ 1210 µM) | 1.13 | – | – | – | – | Cc1nc(C)c(/C=C/C(=O)N2CCC=CC2=O)nc1C | – |
| > 50 | – | > 50 | > 50 | – | > 50 | – | – | – | – | Cc1nc(C)c(/C=C/C(=O)N2CCCCC2=O)nc1C | – |
